Experiment [1] is described as follows: reduced viability of SK-BR-3 breast cancer cells – cell-based, 24 h, human, pilot screen (AID 572;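 active means viability at or below 10% of carrier control in both of two separate runs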;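 further: compound exposure lasted between 18 and 24 h rather than exactly 24 h; 100% = carrier-treated control wells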). To be noted: SK-BR-3 viability, CellTiter-Glo luminescence, at 10 µM, stronger effect = lower value.
Experiment [2] can be described thus: HUVEC growth inhibition – cell-based, human, primary screen (AID 575;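 active means viability at or below 30% in both replicate assays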;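 further: 100% = median of untreated cell wells with 0.1% DMSO on each plate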). The conditions noted are these: HUVEC proliferation, CellTiter-Glo luminescence, 72 h; at 10 µM; stronger effect = lower value. A digest of the protocol: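 Test system: primary human umbilical vein endothelial cells. Quantity: 1250 cells/well. Compound: single 10 µM dose, 0.1% DMSO, from 5x medium stock. Timing: 72 h treatment at 37 °C. Detection: ATP-based CellTiter-Glo luminescent read. Benchmarks: vehicle and MePR control wells. Format: 384-well plates coated with collagen.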
Background: Cellular ATP, detected with luciferase, serves as a proxy for viable cell number.

Experiment [3] can be described thus: H69AR cell proliferation blockers – human, duplicate replicates, primary screen (AID 580).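 Further: 100% = mean luminescence of untreated wells and 0% = no signal.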 To be noted: H69AR lung tumor cells viability, ATP luminescence, 72 h; at 10 µM; stronger effect = lower value.
Experiment [4] in a line: MRP1 drug-resistance reversers in H69AR cells – cell-based, doxorubicin co-treatment, pilot screen (AID 601;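 active means viability loss from added drug above about 55%, and viability with drug at most 40%, in both replicates, limit read from the data, passing the limit was not always enough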). The conditions noted are these: CellTiter-Glo, 72 h, at 10 µM; for differential viability (reversal): stronger effect = higher value.
Experiment [5] can be described thus: yeast transport mutant growth inhibition pilot in 384-well plates, post-Golgi transport modulator project (AID 636; in the data active means inhibition above about 31%). To be noted: absorbance 615 nm, about 18 h, stronger effect = higher value.
Experiment [6] in a line: growth suppression of yeast trafficking mutant, preliminary HTS, modulators of trafficking downstream of Golgi apparatus project, 1536-format plate, OD 615 nm (AID 637; in the data active means inhibition above about 30%). The conditions noted are these: yeast transport mutant growth, absorbance 615 nm, 18 h; stronger effect = higher value.
Setting [7] is: H69AR cells + 2 uM doxorubicin, measured here: viability with 2 uM doxorubicin, stronger effect = lower value.
Where [8] appears, read: H69AR cells, compound alone cytotoxicity.

Usually viability stands for a read-out of living cells in per cent, often relative to untreated cells. As a reminder, the inhibition is the change of the read-out against control, counted positive when it falls.

Active and inactive are the calls of the source.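 How the source made its calls, unless noted: active means viability at or under a set limit in both replicates, limit being median viability minus 3 SD (cut at about 48% in these data, passing the limit was not always enough); inconclusive means at or under the limit in just one replicate; inactive means at or above the limit in both replicates.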

Take `O=P(CCNCc1ccco1)(c1ccccc1)c1ccccc1`: the viability is 110% (inactive) in experiment [1]; 97.8% (inactive) in experiment [2]; 97.4% (inactive) in experiment [3]; 94.8% in experiment [4] (setting [7]); 97.4% in experiment [4] (setting [8]). In experiment [4] (H69AR cells + 2 uM doxorubicin), the differential viability (reversal) was 2.59% (inactive). Also, the inhibition was -5.6% (inactive) in experiment [5] and -4.18% (inactive) in experiment [6].
Consider `CCOC(=O)c1ccc(NC(=O)CCc2nc(-c3ccc(C)cc3)no2)cc1`, for which the viability is 85% (inactive) in experiment [1]; 38% (inactive) in experiment [2]; 94.3% (inactive) in experiment [3]; 88.8% in experiment [4] (setting [7]); 94.3% in experiment [4] (setting [8]). Further, in experiment [4] (H69AR cells + 2 uM doxorubicin), the differential viability (reversal) is 5.47% (inactive). Moreover, the inhibition in experiment [5] was -3.29% (inactive); in experiment [6] it was 3.93% (inactive).
For the molecule `Cc1ccc(CN2CCN(C(=O)C3CCC3)CC2)cc1`, the viability in experiment [1] is 88% (inactive); in experiment [2], 102% (inactive); in experiment [3], 97% (inactive); in experiment [4] (setting [7]) it was 92.9%; in experiment [4] (setting [8]), 97%. Also, the differential viability (reversal) in experiment [4] (H69AR cells + 2 uM doxorubicin) was 4.13% (inactive). Besides, the figures for the inhibition in experiment [5] and in experiment [6] were -8.49% (inactive) and 2.36% (inactive), respectively.
Consider `CCOC(=O)c1[nH]c2ccc(F)cc2c1NC(=O)C(C)N1CCc2cc(OC)c(OC)cc2C1` (centres undefined), for which the viability was 99% (inactive) in experiment [1]; 57.9% (inactive) in experiment [2]; 13.5% (active) in experiment [3]; 68.7% in experiment [4] (setting [7]); 13.5% in experiment [4] (setting [8]). Further, in experiment [4] (H69AR cells + 2 uM doxorubicin), the differential viability (reversal) was -55.2% (inactive). For the same molecule, the inhibition in experiment [5] was -3.42% (inactive); in experiment [6], 7.87% (inactive).
As for `CNc1nnc(-c2cccc(N(C)C)c2)s1`, the viability in experiment [1] is 111% (inactive); in experiment [2], 95.9% (inactive); in experiment [3], 92% (inactive); in experiment [4] (setting [7]), 84.6%; in experiment [4] (setting [8]), 92%. Also, the differential viability (reversal) in experiment [4] (H69AR cells + 2 uM doxorubicin) was 7.45% (inactive). Besides, the inhibition in experiment [5] was -4.55% (inactive); in experiment [6] it was 7.38% (inactive).
For the molecule `O=C(Nc1cc(C(=O)N2CCCC2)ccc1N1CCCC1)c1ccccc1F`, the viability in experiment [1] was 108% (inactive); in experiment [2], 119% (inactive); in experiment [3], 101% (inactive); in experiment [4] (setting [7]), 92%; in experiment [4] (setting [8]), 101%. In experiment [4] (H69AR cells + 2 uM doxorubicin), the differential viability (reversal) was 8.93% (inactive). For the same molecule, the inhibition is -8.13% (inactive) in experiment [5] and -3.64% (inactive) in experiment [6].
Take `O=C(CSc1oc(-c2ccco2)nc1S(=O)(=O)c1ccccc1)NCC1CCCO1` (centres undefined): the viability is 97% (inactive) in experiment [1]; 99.7% (inactive) in experiment [2]; 86.5% (inactive) in experiment [3]; 80.5% in experiment [4] (setting [7]); 86.5% in experiment [4] (setting [8]). For the same molecule, the differential viability (reversal) in experiment [4] (H69AR cells + 2 uM doxorubicin) was 5.96% (inactive). The inhibition in experiment [5] was 4.66% (inactive); in experiment [6] it was -0.16% (inactive).
`Nc1ccc(S(=O)(=O)c2cccc(N)c2)cc1`: the viability was 62% (inactive) in experiment [1]; 100% (inactive) in experiment [2]; 96.2% (inactive) in experiment [3]; 84.4% in experiment [4] (setting [7]); 96.2% in experiment [4] (setting [8]). Also, the differential viability (reversal) in experiment [4] (H69AR cells + 2 uM doxorubicin) is 11.8% (inactive). Further, the inhibition in experiment [5] is -9.18% (inactive); in experiment [6] it was 1.64% (inactive).
Turning to `COCCNC(=O)C(c1ccc(C)o1)N(C(=O)c1snc(C(N)=O)c1N)c1ccc(C)cc1` (centres undefined), the viability in experiment [1] was 100% (inactive); in experiment [2] it was 87.5% (inactive); in experiment [3] it was 92.1% (inactive); in experiment [4] (setting [7]), 83.1%; in experiment [4] (setting [8]) it was 92.1%. Besides, the differential viability (reversal) in experiment [4] (H69AR cells + 2 uM doxorubicin) is 9.05% (inactive). In addition, the inhibition is -3.87% (inactive) in experiment [5] and 3.64% (inactive) in experiment [6].
As to `Cc1cccc(NC(=O)C2CCCN(C(=O)Nc3ccccc3)C2)c1C` (centres undefined), the viability is 88% (inactive) in experiment [1]; 102% (inactive) in experiment [2]; 96.2% (inactive) in experiment [3]; 90.8% in experiment [4] (setting [7]); 96.2% in experiment [4] (setting [8]). In addition, the differential viability (reversal) in experiment [4] (H69AR cells + 2 uM doxorubicin) is 5.37% (inactive). Also, the inhibition in experiment [5] is -1.04% (inactive); in experiment [6], 3.11% (inactive).
`C=COCCNC(=O)Nc1ccc(Cl)c(Cl)c1`: the viability is 91% (inactive) in experiment [1]; 101% (inactive) in experiment [2]; 91.1% (inactive) in experiment [3]; 94.1% in experiment [4] (setting [7]); 91.1% in experiment [4] (setting [8]). Also, in experiment [4] (H69AR cells + 2 uM doxorubicin), the differential viability (reversal) is -3.01% (inactive). In addition, the inhibition is 2.16% (inactive) in experiment [5] and -1.09% (inactive) in experiment [6].
Regarding `O=C(c1nn2cccnc2c1Cl)N1CCN(c2ccccc2)CC1`, the viability was 66% (inactive) in experiment [1]; 102% (inactive) in experiment [2]; 108% (inactive) in experiment [3]; 97.8% in experiment [4] (setting [7]); 108% in experiment [4] (setting [8]). Also, the differential viability (reversal) in experiment [4] (H69AR cells + 2 uM doxorubicin) is 10.1% (inactive). Further, the values for the inhibition in experiment [5] and in experiment [6] were -6.99% (inactive) and 3.82% (inactive), respectively.
Turning to `C1CCN=C(Nc2nc3c(s2)CCCC3)CC1`, the viability in experiment [1] is 104% (inactive); in experiment [2], 109% (inactive); in experiment [3] it was 89.4% (inactive); in experiment [4] (setting [7]), 81.9%; in experiment [4] (setting [8]), 89.4%. For the same molecule, in experiment [4] (H69AR cells + 2 uM doxorubicin), the differential viability (reversal) is 7.56% (inactive). Also, the values for the inhibition in experiment [5] and in experiment [6] were -5.6% (inactive) and -1.45% (inactive), respectively.
Take `CN1CCc2c(sc3c2c(=O)n(-c2ccccc2)c2nnc(SCc4ccccc4)n32)C1`: the viability is 77% (inactive) in experiment [1]; 108% (inactive) in experiment [2]; 95.8% (inactive) in experiment [3]; 86% in experiment [4] (setting [7]); 95.8% in experiment [4] (setting [8]). Besides, the differential viability (reversal) in experiment [4] (H69AR cells + 2 uM doxorubicin) was 9.76% (inactive). Further, the figures for the inhibition in experiment [5] and in experiment [6] were -2.33% (inactive) and 1.82% (inactive), respectively.
Take `CN(c1ccc(OCc2nnc(-c3ccccc3)o2)cc1)S(=O)(=O)c1ccccc1`: the viability in experiment [1] is 99% (inactive); in experiment [2], 96.6% (inactive); in experiment [3] it was 82.9% (inactive); in experiment [4] (setting [7]), 80.5%; in experiment [4] (setting [8]) it was 82.9%. The differential viability (reversal) in experiment [4] (H69AR cells + 2 uM doxorubicin) is 2.42% (inactive). For the same molecule, the inhibition in experiment [5] was -7.7% (inactive); in experiment [6], -5.45% (inactive).
As for `O=C(Nc1ccccc1)N1CCC(c2ccccc2)C1` (centres undefined), the viability in experiment [1] was 62% (inactive); in experiment [2] it was 109% (inactive); in experiment [3], 86.7% (inactive); in experiment [4] (setting [7]), 67.5%; in experiment [4] (setting [8]), 86.7%. Further, in experiment [4] (H69AR cells + 2 uM doxorubicin), the differential viability (reversal) was 19.2% (inactive). Besides, the values for the inhibition in experiment [5] and in experiment [6] were -2.6% (inactive) and 4.92% (inactive), respectively.
On to `COc1ccc(NC(=O)CSc2nc3c(c(=O)n2-c2ccc(F)cc2)SCC3)c(OC)c1`, for which the viability in experiment [1] was 89% (inactive); in experiment [2], 91.1% (inactive); in experiment [3], 90.7% (inactive); in experiment [4] (setting [7]), 77.5%; in experiment [4] (setting [8]) it was 90.7%. Besides, the differential viability (reversal) in experiment [4] (H69AR cells + 2 uM doxorubicin) was 13.1% (inactive). The inhibition in experiment [5] was -6.71% (inactive); in experiment [6] it was 3.87% (inactive).
In the case of `COc1cc(NS(=O)(=O)c2ccc(N)cc2)ncn1`, the viability in experiment [1] is 107% (inactive); in experiment [2], 75% (inactive); in experiment [3], 92% (inactive); in experiment [4] (setting [7]), 65%; in experiment [4] (setting [8]) it was 92%. Also, the differential viability (reversal) in experiment [4] (H69AR cells + 2 uM doxorubicin) is 27% (inactive). For the same molecule, the inhibition is -1.56% (inactive) in experiment [5] and 2.5% (inactive) in experiment [6].
